# procasp7 counter: procaspase-7 activators, primary screen, counter-screen for procaspase-3 activator project, biochemical, absorbance, HTS, human. activation, % at 8.5 µM. 330,000 tested, 0.093% active. Caspase-7 (Homo sapiens), P55210. recombinant procaspase-7, Ac-DEVD-pNA absorbance 405 nm; D23A/D198A/D206A triple mutant, cannot self-cleave; scale: DMSO 0, 5 µM enzyme 100;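 active = percent activation above the screen-wide mean plus 3 SD, cut at about 25% in these data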
# Target sequence (P55210 whole entry D23A/D198A/D206A): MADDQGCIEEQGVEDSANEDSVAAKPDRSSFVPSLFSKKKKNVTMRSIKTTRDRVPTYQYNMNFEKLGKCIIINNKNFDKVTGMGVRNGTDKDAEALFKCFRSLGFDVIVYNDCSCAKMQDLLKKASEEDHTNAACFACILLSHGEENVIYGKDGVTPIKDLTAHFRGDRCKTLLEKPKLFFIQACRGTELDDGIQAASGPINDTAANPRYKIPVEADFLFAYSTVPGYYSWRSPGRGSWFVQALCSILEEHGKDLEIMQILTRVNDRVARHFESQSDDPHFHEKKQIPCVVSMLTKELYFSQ
#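 signal = Epi-absorbance of released pNA at 405 nm, two timepoints | assay system = Uncleavable procaspase-7 mutant enzyme | reagent = Ac-DEVD-pNA substrate, 400 µM as added | times = 1 h enzyme–compound preincubation and 2 h substrate reaction, both 25 °C | benchmarks = low DMSO alone, high DMSO plus 5 µM PC-7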
# GAA850 FXN act: FXN promoter activators, primary screen, cell-based, luciferase luminescence, HEK293 lucGAA850. HEK293 lucGAA850 FXN promoter luciferase reporter, 24 h; percent of 10 µM SAHA response. activation, % at 6 µM. 360,000 tested, 0.56% active. AID 540364, 2011;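 active = activation above the average of all compounds screened plus 3 SD, cutoff fixed separately per campaign, cut at about 7.5% in these data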;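 also: 0% = DMSO wells and 100% = 10 µM SAHA wells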
# procasp3 activ: activators of human procaspase-3 D3A mutant, primary screen, biochemical, absorbance, PC-3 D3A mutant, single concentration | recombinant procaspase-3 D3A, Ac-DEVD-pNA absorbance 405 nm | activation, % at 8.5 µM | 330,000 tested, 0.11% active;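 active = activation above the mean of all tested compounds plus 3 SD, cut at about 21% in these data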;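 also: 0% = DMSO alone and 100% = DMSO wells spiked with extra 5 µM PC-3 D3A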
# Target sequence (P42574 whole entry D9A/D28A/D175A): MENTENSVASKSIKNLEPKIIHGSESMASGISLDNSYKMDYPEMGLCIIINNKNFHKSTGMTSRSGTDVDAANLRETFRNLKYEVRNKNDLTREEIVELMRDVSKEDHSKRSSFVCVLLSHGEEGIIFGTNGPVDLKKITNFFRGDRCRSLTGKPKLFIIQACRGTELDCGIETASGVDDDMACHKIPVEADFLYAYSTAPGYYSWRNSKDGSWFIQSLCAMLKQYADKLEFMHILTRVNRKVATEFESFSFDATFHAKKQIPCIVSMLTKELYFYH
#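 Assay system: Procaspase-3 D3A mutant, all three cleavage aspartates alanine. Buffer or medium: Zinc-free HEPES saline buffer with Triton X-100. Times: 1 h compound preincubation, 2 h substrate hydrolysis at 25 °C. Measured by: 405 nm absorbance of p-nitroaniline, reads at 0 and 120 min. Read-out basis: percent activation relative to control range. Replicates: singlicate.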
# Active calls of the source: *; . = no result shown. Rows were chosen to be rich in hits. Some 0.7% of all compounds tested hit in one or more screens of this group.
SMILES,procasp7 counter,GAA850 FXN act,procasp3 activ
COc1ccc(OCc2cc(C(=O)N3CCSCC3)no2)c(Cl)c1,0,3,1
CCOc1ccc(S(=O)(=O)N(C)c2ccc(OCC(=O)NCCc3ccc(OC)cc3)cc2)cc1,5,0,-2
COC(=O)c1c(NC(=O)CSc2ncn[nH]2)sc(C)c1C,0,-1,-14
O=C1/C(=C\c2ccco2)CCC/C1=C\c1ccco1,-6,13*,-11
CC1CCC2(CC1)NC(=O)N(CC(=O)Nc1ccc3[nH]c(=O)[nH]c3c1)C2=O (stereo unspecified),6,0,10
CS(=O)(=O)N1N=C(c2ccc(Br)cc2)CC1c1ccc2c(c1)OCO2 (stereo unspecified),1,12*,4
COC(=O)c1sccc1-c1ccc(C(=O)Nc2cccc(Cl)c2)o1,-39,8.3*,-14
O=S(=O)(NC1=NCCCCC1)c1cc(F)ccc1F,16,-1,0
Clc1ccc(CN(Cc2ccccc2)C(c2cccs2)c2nnnn2C2CCCC2)cc1 (stereo unspecified),-2,-1,4
O=c1ccn(-c2cccc(C(F)(F)F)c2)nc1-c1ccn(-c2cccc(Cl)c2)n1,9,11*,-9
CC(=O)Nc1ccc(NC(=O)CN(c2ccc(C34CC5CC(CC(C5)C3)C4)cc2)S(C)(=O)=O)cc1,5,9.5*,3
Cc1cc(C)n(-c2nc(NC(C)C)nc(NC(C)C)n2)n1,10,9.6*,-4
COc1ccc(OC)c(S(=O)(=O)N2CCCC2C(=O)NC(C)c2ccccc2)c1 (stereo unspecified),5,1,-1
O=C(NN=C1CCCC1)c1ccccc1O,0,3,2
CC1CC(=O)N(CC(=O)NCc2ccccc2)c2ccccc2S1(=O)=O (stereo unspecified),-10,0,7
O=C(COC(=O)/C=C/c1ccccc1Cl)NC1CC1,.,-1,.
CC12CC3CC(C)(C1)CC(Nc1nc(N4CCOCC4)nc4ccccc14)(C3)C2,7,-1,3
CC(C)(C)N1C(=O)[C@H]2[C@@H](c3ccc(Br)cc3)N3C(=O)N(c4ccccc4)C(=O)[C@@]3(C)[C@H]2C1=O,-1,12*,15
O=C1OCCN1C(=O)[C@H]1[C@H](c2ccccc2)C(c2cccc(Cl)c2)=NN1c1ccc(Br)cc1,18,1,17
O=C(CCNC(=O)C1CCN(S(=O)(=O)c2ccc(F)cc2)CC1)NCc1ccccn1,.,2,.
CCOC(=O)C1CCN(c2cc(C)nc3cc(-c4cccc(F)c4)nn23)CC1,31*,-3,26*
Cc1c(Cl)cccc1NC(=S)N(CCN(C)C)C(C)c1ccco1 (stereo unspecified),-4,3,-7
COc1ccc(CNC(=O)CN(c2ccc(C(C)C)cc2)S(=O)(=O)c2c(C)noc2C)cc1,10,-1,5
Cc1ccc(C)c(-c2csc(-c3cccnc3)n2)c1,0,0,-3
CCCN(CC(=O)Nc1cc(Cl)ccc1Cl)C(=O)/C=C/c1cc(OC)ccc1OC,16,0,14
SMILES,procasp7 counter,GAA850 FXN act,procasp3 activ
COc1ccccc1N1CCN(C(=O)c2cc3c(s2)-c2ccccc2OC3)CC1,6,1,4
CCOC(=O)/C(=C\c1ccc(OC(F)F)cc1)C1=Nn2c(nnc2-c2ccc(Cl)cc2)SC1,-15,8.2*,-10
Cc1ccc(N2C(=O)CN(Cc3ccccc3)C2=S)cc1C,-6,0,0
O=C(/C=C/c1ccc(F)cc1)c1ccccc1Br,-1,9.3*,-12
O=C(/C=C/c1cn(-c2ccccc2)nc1-c1ccccc1)Nc1ccc(C(=O)O)cc1,-4,1,-5
Cc1nc(SCC(=O)NC2CC2)c2c(C)c(C)sc2n1,7,0,30*
CNC(=S)N(Cc1ccc(Cl)cc1)Cc1cccs1,13,1,5
COc1ccccc1/C=C/C1C(C(=O)OCC(C)C)=C(C)N=C2SCCC(=O)N21 (stereo unspecified),-3,3,3
CCOc1cc(C(=O)N(C)CC(=O)Nc2cccc(F)c2)ccc1OCC(=O)N1CCOCC1,1,0,0
Cc1nn2c(nc(N3CCOCC3)c3ccccc32)c1C=C(C#N)C#N,-9,3,4
CCn1c(C(=O)O)c(CC(=O)Nc2ccccc2OC)c2ccccc21,0,1,5
CCn1cc(C(=O)N2CCn3c(nc4ccccc43)C2)c(=O)c2ccc(C)nc21,1,16*,15
NS(=O)(=O)c1ccc(N2N=C(c3ccccc3)CC2c2ccc(F)cc2)cc1 (stereo unspecified),86*,0,64*
CCOc1ccccc1NC(=O)/C(C#N)=C/c1c(C)nn(-c2ccc(F)cc2)c1Cl,-3,1,5
CC1=CN2C(=N)/C(=C/c3ccco3)C(=O)N=C2S1,-19,1,-6
O=C(NNc1ccc([N+](=O)[O-])cn1)Nc1ccc(N=Nc2ccccc2)cc1,.,1,.
Cc1cccc(C(=O)Nc2ccc(C(=O)/C=C/c3cccnc3)cc2)c1,8,15*,-4
CCN=c1scc(-c2ccc(F)cc2)n1/N=C/c1ccccn1,-10,8.8*,-11
O=C(N/N=C/c1ccccn1)c1sc2ccccc2c1Cl,2,13*,-2
COc1cc(OC)c(OC)cc1/C=C/c1cc(C(=O)O)c2ccccc2n1,-1,4,-7
Cc1c(CCCN)c2ccccc2n1Cc1ccccc1,7,-1,-1
COc1ccc(C)cc1NC(=O)c1ccc(NS(=O)(=O)c2cccc3cccnc23)cc1,6,7,-4
COc1ccccc1-c1cc(-c2ccc(C)cc2)nc(SCc2nnc(-c3ccccc3)o2)c1C#N,-8,0,-2
COc1ccc(C(=O)/C=C/C(=O)N(CC(=O)NC2CCCCC2)Cc2ccccc2OC)c(O)c1,.,-1,.
Cc1ccc2sc(C)cc(=O)c2c1,.,2,.
SMILES,procasp7 counter,GAA850 FXN act,procasp3 activ
CC1CCCCC12NC(=O)N(CC(=O)N1CCc3ccccc3C1)C2=O (stereo unspecified),.,1,.
O=C1NC2(C=Cc3c(ccc4ccccc34)O2)Oc2ccccc21 (stereo unspecified),11,8.6*,-5
O=C(CN(C1CCCCC1)S(=O)(=O)c1ccc(F)cc1)NCC1CCCO1 (stereo unspecified),.,12*,.
COc1cc2c(cc1OC)-c1cc(Nc3ccc(C(=O)O)cc3)nc(=O)n1CC2,3,1,5
CCn1c2ccccc2c2nc3ccccc3nc21,4,9.3*,-10
CCOC(=O)c1cc(-c2ccc(Cl)cc2)nc2c1c(C)nn2CCC#N,3,2,7
CC1CCCC(C)N1CCCNC(=O)c1ccc2c(c1)NC(=O)c1ccccc1S2 (stereo unspecified),3,6,2
O=C1/C(=C/c2ccc(O)c(O)c2)SC(=S)N1Nc1ccccc1,.,7.8*,.
Cc1ccc(C(=O)Nc2c(N)nc(SCC(=O)NCC3CCCO3)[nH]c2=O)cc1 (stereo unspecified),1,1,-1
CCN(C(=O)CN1C(=O)S/C(=C\C=C\c2ccccc2)C1=O)C1CCS(=O)(=O)C1 (stereo unspecified),1,6,1

# Compound activity as filed in PubChem.
